# Assay results published in ChEMBL document CHEMBL4196201, “Discovery of N-(4-{[5-Fluoro-7-(2-methoxyethoxy)quinazolin-4-yl]amino}phenyl)-2-[4-(propan-2-yl)-1 H-1,2,3-triazol-1-yl]acetamide (AZD3229), a Potent Pan-KIT Mutant Inhibitor for the Treatment of Gastrointestinal Stromal Tumors” (J Med Chem, 2018).
# The source made the active and inactive calls. No cut-off for these calls is given here.
# Experiments:
# [1] = Lipophilicity, log D of the compound at pH 7.4; type: physicochemical; conditions: buffer
# [2] = Permeability from apical to basolateral side in human Caco2 cells at 10 uM at pH 6.5; type: ADME, cell-based; conditions: Caco-2, pH 6.5, read-out: permeability
# Summary of the method: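 Caco2 permeability from A to B was measured at pH6.5 using a 10 μM compound solution, reported in units of 1E-6 cm/s.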
# [3] = Protein binding in rat plasma assessed as unbound fraction level; type: ADME, cell-free
# [4] = Protein binding in human plasma assessed as unbound fraction level; type: ADME, cell-free
# [5] = Intrinsic clearance in mouse hepatocytes assessed per million cells; type: ADME, cell-based, Hepatocyte; conditions: read-out: CLH
# [6] = Intrinsic clearance in rat hepatocytes assessed per million cells; type: ADME, cell-based, Hepatocyte; conditions: read-out: CLH
# [7] = Intrinsic clearance in dog hepatocytes assessed per million cells; type: ADME, cell-based, Canis lupus familiaris, Hepatocyte; conditions: read-out: CLH
# [8] = target: Voltage-gated inwardly rectifying potassium channel KCNH2 (Homo sapiens, UniProt Q12809); assay: Inhibition of human ERG
# Chain of Voltage-gated inwardly rectifying potassium channel KCNH2 (Q12809 whole entry): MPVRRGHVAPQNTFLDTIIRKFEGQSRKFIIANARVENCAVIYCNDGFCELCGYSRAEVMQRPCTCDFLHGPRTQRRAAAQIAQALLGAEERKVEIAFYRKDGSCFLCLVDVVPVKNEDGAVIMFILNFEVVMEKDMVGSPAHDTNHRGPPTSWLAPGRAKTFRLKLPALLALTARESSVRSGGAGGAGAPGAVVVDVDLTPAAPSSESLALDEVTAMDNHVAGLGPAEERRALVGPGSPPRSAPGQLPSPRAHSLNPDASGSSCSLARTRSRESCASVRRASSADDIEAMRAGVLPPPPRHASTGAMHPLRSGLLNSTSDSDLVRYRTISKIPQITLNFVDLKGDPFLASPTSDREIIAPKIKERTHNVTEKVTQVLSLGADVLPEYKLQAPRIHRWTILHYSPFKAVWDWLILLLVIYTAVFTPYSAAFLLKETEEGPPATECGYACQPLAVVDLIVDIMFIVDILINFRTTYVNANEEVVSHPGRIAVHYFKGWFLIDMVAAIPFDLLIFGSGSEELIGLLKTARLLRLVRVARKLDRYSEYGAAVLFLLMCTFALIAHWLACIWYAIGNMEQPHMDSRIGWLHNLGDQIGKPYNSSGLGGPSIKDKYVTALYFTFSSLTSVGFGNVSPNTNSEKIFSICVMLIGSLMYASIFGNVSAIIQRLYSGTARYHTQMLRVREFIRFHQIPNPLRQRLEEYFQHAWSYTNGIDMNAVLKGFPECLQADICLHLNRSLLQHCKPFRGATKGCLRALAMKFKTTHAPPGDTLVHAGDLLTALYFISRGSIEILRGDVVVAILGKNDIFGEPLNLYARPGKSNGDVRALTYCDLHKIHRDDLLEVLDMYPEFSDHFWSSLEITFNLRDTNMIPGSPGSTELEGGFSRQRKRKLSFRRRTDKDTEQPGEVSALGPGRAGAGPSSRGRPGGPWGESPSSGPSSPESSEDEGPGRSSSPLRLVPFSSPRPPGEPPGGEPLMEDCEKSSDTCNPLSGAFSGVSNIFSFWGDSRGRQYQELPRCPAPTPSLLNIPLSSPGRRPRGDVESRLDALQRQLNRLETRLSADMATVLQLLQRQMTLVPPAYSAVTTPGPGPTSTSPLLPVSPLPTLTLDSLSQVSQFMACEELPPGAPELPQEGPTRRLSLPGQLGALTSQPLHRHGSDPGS
# [9] = Clearance in CD1 mouse at 10 umol/kg, iv; type: ADME, organism-based; conditions: in vivo
# Summary of the method: (§1)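 PK was run in CD1 mice with an iv dose of 10 μMol/kg and an oral dose of 21 μMol/kg. Cl, Vdss, t1/2 and F% were derived.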
# [10] = Volume of distribution at steady state in CD1 mouse at 10 umol/kg, iv; type: ADME, organism-based; conditions: in vivo, read-out: Vdss
# Summary of the method: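 PK in CD1 mice given an iv dose of 10 μMol/kg, alongside a separate oral dose of 21 μMol/kg. Clearance, Vdss, half-life and oral bioavailability were derived from these profiles.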
# [11] = Half life in CD1 mouse at 21 umol/kg, po; type: ADME, organism-based; conditions: in vivo; summary of the method: as §1
# [12] = Oral bioavailability in CD1 mouse at 21 umol/kg; type: ADME, organism-based; conditions: in vivo; summary of the method: as §1
# [13] = Clearance in Han Wistar rat at 1 umol/kg, iv; type: ADME, organism-based; conditions: in vivo
# Summary of the method: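 PK was run in Han Wistar rats with an iv dose of 1 μMol/kg and an oral dose of 2.1 μMol/kg. Cl, Vdss, t1/2 and F% were derived.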
# [14] = Half life in Han Wistar rat at […], po; type: ADME, organism-based; conditions: in vivo
# [15] = Clearance in dog rat at 1 umol/kg, iv; type: ADME, organism-based, Canis lupus familiaris; conditions: in vivo
# [16] = Volume of distribution at steady state in dog […] at 1 umol/kg, iv; type: ADME, organism-based, Canis lupus familiaris; conditions: in vivo, read-out: Vdss
# [17] = Oral bioavailability in dog at […]; type: ADME, organism-based, Canis lupus familiaris; conditions: in vivo
# [18] = test system: Mus musculus; assay: Inhibition of Kit exon 11 deletion (557 to 558 residues) and D816H mutant phosphorylation (unknown origin) transfected in mouse BA/F3 cells allografted in CB17 SCID mouse at 20 mg/kg, po administered as single dose measured after 8 hrs; type: functional, organism-based
# Summary of the method: (§2)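 A single 20 mg/kg p.o. dose was given to mice carrying exon 11 del/D816H Ba/F3 allografts. Tumor pKIT, pERK and pAKT were measured over a timecourse, with free compound cover tracked in the same study.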
# [19] = test system: Mus musculus; assay: Inhibition of Kit exon 11 deletion (557 to 558 residues) and D816H mutant phosphorylation (unknown origin) transfected in mouse BA/F3 cells allografted in CB17 SCID mouse at 20 mg/kg, po administered as single dose measured after 24 hrs; type: functional, organism-based; summary of the method: as §2
# [20] = test system: Mus musculus; assay: Inhibition of Kit exon 11 deletion (557 to 558 residues) and D816H mutant (unknown origin) transfected in mouse BA/F3 cells allografted in CB17 SCID mouse assessed as reduction in AKT phosphorylation at 20 mg/kg, po administered as single dose measured after 24 hrs; type: functional, organism-based; summary of the method: as §2
# [21] = test system: BaF3; assay: Antitumor activity against mouse BA/F3 cells expressing Kit exon 11 deletion (557 to 558 residues) and D816H mutant (unknown origin) allografted in CB17 SCID mouse assessed as inhibition of tumor growth at 20 mg/kg, po bid measured on last day of dosing; type: functional; conditions: read-out: TGI
# Summary of the method: (§3)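 Ba/F3 cells bearing the KIT exon 11 del/D816H or exon 11 del/V654A mutation were grown as allografts in mice. Compounds were given p.o. once (QD) or twice daily (BD), and vehicle was given BD p.o. Tumor growth inhibition and regression (%) were taken on the last day of dosing. p-values were calculated relative to vehicle.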
# [22] = test system: BaF3; assay: Antitumor activity against mouse BA/F3 cells expressing Kit exon 11 deletion (557 to 558 residues) and V654 mutant (unknown origin) allografted in CB17 SCID mouse assessed as inhibition of tumor growth at 2 mg/kg, po bid measured on last day of dosing; type: functional; conditions: read-out: TGI; summary of the method: as §3
# [23] = test system: BaF3; assay: Antitumor activity against mouse BA/F3 cells expressing Kit exon 11 deletion (557 to 558 residues) and V654 mutant (unknown origin) allografted in CB17 SCID mouse assessed as inhibition of tumor growth at 20 mg/kg, po bid measured on last day of dosing; type: functional; conditions: read-out: TGI; summary of the method: as §3
# [24] = test system: BaF3; assay: Antitumor activity against mouse BA/F3 cells expressing Kit exon 11 deletion (557 to 558 residues) and D816H mutant (unknown origin) allografted in CB17 SCID mouse assessed as tumor regression at 2 mg/kg, po bid measured on last day of dosing; type: functional; summary of the method: as §3
# [25] = test system: BaF3; assay: Antitumor activity against mouse BA/F3 cells expressing Kit exon 11 deletion (557 to 558 residues) and D816H mutant (unknown origin) allografted in CB17 SCID mouse assessed as tumor regression at 20 mg/kg, po bid measured on last day of dosing; type: functional; summary of the method: as §3
# [26] = test system: Mast/stem cell growth factor receptor Kit (Homo sapiens), P10721 [UNDEFINED MUTATION]
# Chain of Mast/stem cell growth factor receptor Kit (Homo sapiens), P10721 [UNDEFINED MUTATION] (P10721 whole entry, looked up, stated change not applied): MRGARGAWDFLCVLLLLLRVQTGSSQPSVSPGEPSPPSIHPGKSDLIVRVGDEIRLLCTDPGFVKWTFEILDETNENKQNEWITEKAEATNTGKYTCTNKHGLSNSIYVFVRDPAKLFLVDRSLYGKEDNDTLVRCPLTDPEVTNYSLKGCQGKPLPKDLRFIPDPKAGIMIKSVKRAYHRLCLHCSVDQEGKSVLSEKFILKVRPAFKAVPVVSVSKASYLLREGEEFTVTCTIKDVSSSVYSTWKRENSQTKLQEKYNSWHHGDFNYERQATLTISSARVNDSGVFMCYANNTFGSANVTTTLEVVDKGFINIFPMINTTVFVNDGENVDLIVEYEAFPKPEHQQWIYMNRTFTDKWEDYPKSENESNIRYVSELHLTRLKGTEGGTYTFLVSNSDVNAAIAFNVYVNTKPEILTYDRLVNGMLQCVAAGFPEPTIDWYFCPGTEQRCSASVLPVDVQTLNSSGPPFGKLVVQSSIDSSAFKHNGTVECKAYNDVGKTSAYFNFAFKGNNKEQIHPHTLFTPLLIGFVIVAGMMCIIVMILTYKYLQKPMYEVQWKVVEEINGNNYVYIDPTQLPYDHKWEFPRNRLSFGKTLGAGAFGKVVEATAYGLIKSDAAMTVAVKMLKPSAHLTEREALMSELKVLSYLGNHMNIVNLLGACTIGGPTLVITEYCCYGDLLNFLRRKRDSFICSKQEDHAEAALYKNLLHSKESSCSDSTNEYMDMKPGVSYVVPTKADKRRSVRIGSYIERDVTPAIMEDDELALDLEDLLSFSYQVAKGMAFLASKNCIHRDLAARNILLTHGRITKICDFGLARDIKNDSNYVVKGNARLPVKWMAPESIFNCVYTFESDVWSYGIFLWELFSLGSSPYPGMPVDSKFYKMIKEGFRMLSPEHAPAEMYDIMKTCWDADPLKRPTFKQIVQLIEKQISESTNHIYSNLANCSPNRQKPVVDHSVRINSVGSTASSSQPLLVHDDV
# [27] = test system: Mast/stem cell growth factor receptor Kit (Homo sapiens), P10721 [UNDEFINED MUTATION]; remark: listed apart in the source
# [28] = test system: Mast/stem cell growth factor receptor Kit (Homo sapiens), P10721 [UNDEFINED MUTATION]; remark: listed apart in the source
# [29] = target: Vascular endothelial growth factor receptor 2 (Homo sapiens) (UniProt P35968)
# Chain of Vascular endothelial growth factor receptor 2 (Homo sapiens) (P35968 whole entry): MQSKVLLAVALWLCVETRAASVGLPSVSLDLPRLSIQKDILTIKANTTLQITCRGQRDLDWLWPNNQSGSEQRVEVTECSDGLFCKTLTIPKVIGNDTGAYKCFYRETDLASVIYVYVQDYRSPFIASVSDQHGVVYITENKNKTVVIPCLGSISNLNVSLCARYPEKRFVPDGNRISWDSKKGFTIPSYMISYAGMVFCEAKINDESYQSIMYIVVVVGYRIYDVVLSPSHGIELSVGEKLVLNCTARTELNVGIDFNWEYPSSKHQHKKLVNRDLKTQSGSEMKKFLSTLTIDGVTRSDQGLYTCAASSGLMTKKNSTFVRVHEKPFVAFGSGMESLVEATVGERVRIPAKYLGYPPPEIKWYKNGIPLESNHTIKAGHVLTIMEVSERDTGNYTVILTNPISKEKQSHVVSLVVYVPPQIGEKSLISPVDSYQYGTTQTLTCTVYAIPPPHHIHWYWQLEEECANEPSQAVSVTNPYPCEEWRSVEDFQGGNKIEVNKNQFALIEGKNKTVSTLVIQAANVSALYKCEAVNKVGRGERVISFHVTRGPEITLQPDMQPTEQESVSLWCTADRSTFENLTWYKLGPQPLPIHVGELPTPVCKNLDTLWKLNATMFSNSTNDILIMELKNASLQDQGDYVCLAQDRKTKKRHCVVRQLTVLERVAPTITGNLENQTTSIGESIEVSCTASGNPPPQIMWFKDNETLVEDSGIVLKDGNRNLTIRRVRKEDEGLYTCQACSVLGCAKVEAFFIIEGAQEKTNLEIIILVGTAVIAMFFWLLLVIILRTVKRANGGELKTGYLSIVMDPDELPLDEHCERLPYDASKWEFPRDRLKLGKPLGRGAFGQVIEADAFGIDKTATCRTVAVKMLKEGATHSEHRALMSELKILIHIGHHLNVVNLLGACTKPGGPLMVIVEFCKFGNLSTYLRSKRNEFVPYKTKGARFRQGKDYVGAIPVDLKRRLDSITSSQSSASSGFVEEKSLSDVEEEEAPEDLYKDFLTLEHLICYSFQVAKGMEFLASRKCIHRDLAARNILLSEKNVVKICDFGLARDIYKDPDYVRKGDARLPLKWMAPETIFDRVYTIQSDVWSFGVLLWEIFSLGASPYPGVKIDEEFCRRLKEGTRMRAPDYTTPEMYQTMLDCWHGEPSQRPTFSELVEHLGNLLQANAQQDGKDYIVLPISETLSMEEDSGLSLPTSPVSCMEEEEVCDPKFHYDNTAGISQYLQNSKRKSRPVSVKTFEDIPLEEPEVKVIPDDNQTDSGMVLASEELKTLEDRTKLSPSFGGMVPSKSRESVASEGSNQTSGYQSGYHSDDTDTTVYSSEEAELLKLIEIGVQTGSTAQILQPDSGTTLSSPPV
# [30] = target: Mast/stem cell growth factor receptor Kit (Homo sapiens) (UniProt P10721)
# Chain of Mast/stem cell growth factor receptor Kit (Homo sapiens) (P10721 whole entry): as the sequence (P10721 whole entry, looked up, stated change not applied) above
# [31] = target: Mast/stem cell growth factor receptor Kit (Homo sapiens) (UniProt P10721); remark: listed apart in the source
# [32] = target: Mast/stem cell growth factor receptor Kit (Homo sapiens) (UniProt P10721); remark: listed apart in the source
# [33] = test system: Mast/stem cell growth factor receptor Kit (Homo sapiens), P10721 [UNDEFINED MUTATION]; remark: listed apart in the source
# [34] = test system: Mast/stem cell growth factor receptor Kit (Homo sapiens), P10721 [UNDEFINED MUTATION]; remark: listed apart in the source
# [35] = test system: Mast/stem cell growth factor receptor Kit (Homo sapiens), P10721 [V560D,D816H]
# Chain of Mast/stem cell growth factor receptor Kit (Homo sapiens), P10721 [V560D,D816H] (P10721 whole entry V560D/D816H): as the sequence (P10721 whole entry, looked up, stated change not applied) above, with V560D, D816H counted along it
# [36] = test system: Mast/stem cell growth factor receptor Kit (Homo sapiens), P10721 [D816V]
# Chain of Mast/stem cell growth factor receptor Kit (Homo sapiens), P10721 [D816V] (P10721 whole entry D816V): as the sequence (P10721 whole entry, looked up, stated change not applied) above, with D816V counted along it
structure (smiles),measurement,setting,value
COCCOc1cc(F)c2c(Nc3ccc(NC(=O)Cn4cc(C(C)C)nn4)cc3)ncnc2c1,logD,[1],3
same,Papp A→B at 10 µM,[2],62.3 ×10⁻⁶ cm/s
same,fraction unbound,[3],0.022
same,fraction unbound,[4],0.035
same,hepatocyte CLint,[5],5 µL/min/1e6 cells
same,hepatocyte CLint,[6],17 µL/min/1e6 cells
same,hepatocyte CLint,[7],< 1 µL/min/1e6 cells
same,IC50,[8],> 33300 nM
same,clearance,[9],7 mL/min/kg
same,Vd,[10],0.7 L/kg
same,half-life,[11],2 h
same,bioavailability,[12],100%
same,clearance,[13],8 mL/min/kg
same,half-life,[14],3 h
same,clearance,[15],2 mL/min/kg
same,Vd,[16],0.3 L/kg
same,bioavailability,[17],69%
same,inhibition,[18],Active
same,inhibition,[19],Active
same,inhibition,[20],Active
same,inhibition in vivo at 20 mg/kg,[21],> 100%
same,inhibition in vivo at 2 mg/kg,[22],> 100%
same,inhibition in vivo at 20 mg/kg,[23],> 100%
same,Activity,[24],0%
same,Activity,[25],75%
same,GI50,[26],3 nM
same,GI50,[27],9 nM
same,GI50,[28],16 nM
same,GI50,[29],1380 nM
same,GI50,[30],51 nM
same,GI50,[31],1 nM
same,GI50,[32],8 nM
same,GI50,[33],14 nM
same,GI50,[34],3 nM
same,GI50,[35],18 nM
same,GI50,[36],971 nM
